What was measured:
[1] = Biodistribution in CWR22R-H-bearing castrated mice; format: in vivo, mouse
Outline: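 Castrated mice carried CWR22R-H tumours started s.c. from 10 mg minced tumour in Matrigel. Five mice received one 56 mg/kg dose of test compound. Tumour, liver, kidney, skeletal muscle and brain were harvested 5 days later. Test compound and its PSMA cleavage products were measured in tissue by LC-MS. Tumour levels were compared with other tissues by Student's t test.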

Fc-PSMA = Fc-PSMA (Homo sapiens, UniProt Q04609); test: PSMA prodrug hydrolysis with Fc-PSMA; format: biochemical; settings: incubation with Fc-PSMA
Outline: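 Enzyme activity was confirmed beforehand by 3H-NAAG hydrolysis. Aliquots taken over time were analysed by HPLC with 0.1% TFA in water and acetonitrile, 40–100% B over 25 min. Products were identified by co-elution and confirmed by MS. Human plasma and other purified proteases at equimolar level were also tested.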

[2] = tested on: CWR22R-H human prostate cancer xenografts; test: CWR22R-H xenograft efficacy in castrated mice; format: in vivo, mouse; settings: single 3-day course, 56 mg/kg × 3, out to ≥30 days
Outline: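 Castrated mice had CWR22R-H xenografts from s.c. minced tumour (10 mg) in Matrigel. Three consecutive daily i.v. doses of 56 mg/kg were given on days 0, 1 and 2. Tumour volume was followed for ≥30 days against untreated controls by Student's t test. Body weight was recorded.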

[3] = tested on: MDA-PCa2b human prostate cancer xenografts; test: MDA-PCa2b xenograft efficacy in intact mice; format: in vivo, mouse
Outline: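 Six-week-old male nude mice carried flank MDA-PCa2b tumours from 2 × 10^6 cells in Matrigel. Test compound was given i.v. at 56 mg/kg on 3 consecutive days. Tumour volume was followed for ≥30 days against untreated controls by Student's t test. Tumours harvested 4 days after the last dose had H&E staining and nuclear AR immunostaining with rabbit polyclonal anti-AR antibody.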

[4] = Phase 1 clinical trial pharmacokinetics; format: in vivo, human
Outline: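 Eighteen advanced cancer patients in a phase 1 dose-escalation trial received a 1-hour i.v. infusion at 1.2 to 40 mg/m2. Serum concentrations were followed over 24 hours. Analysis was noncompartmental. AUC0–∞ used the linear trapezoidal method and t1/2 the log-linear terminal slope. Dose proportionality was assessed from AUC across doses.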

[5] = Body weight of xenograft-bearing mice; format: in vivo, mouse; settings: 56 mg/kg × 3, by 5 to 7 days after therapy, baseline by days 14 to 21
[6] = tested on: MCF-7 human breast cancer xenografts; test: MCF-7 xenograft efficacy in female nude mice; format: in vivo, mouse; settings: for T/C ratio: day 21
Outline: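 Female nude mice with s.c. estrogen pellets carried flank tumours from 2 × 10^6 MCF-7 cells. Mice received one, two or three daily doses of 56 mg/kg test compound. Tumour volume and body weight were followed against untreated controls by Student's t test. Xenografts had histology 6 days after two doses. ER was stained with an ERα mAb. T/C was treated-to-control tumour volume.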

[7] = tested on: TSU human bladder cancer xenografts; test: TSU xenograft efficacy; format: in vivo, mouse; settings: more intensive treatment schedule
[8] = GLP toxicology in cynomolgus monkey; format: in vivo
Outline: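 Toxicology was done in cynomolgus monkeys of both sexes at 10 mg/kg, with vehicle-treated controls. Necropsy was on day 33 and examined lymph nodes, spleen and thymus histologically. Splenic/body weight and thymus/body weight ratios were compared with vehicle animals, three per sex.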

GLP toxicology in rat = format: in vivo
LNCaP cells = test: Growth inhibition of LNCaP cells with or without PSMA inhibitor PMPA; format: cell-based, human; settings: 48-hour exposure, PMPA 10 μM
[9] = Pharmacokinetics in monkey toxicological studies; format: in vivo; settings: serum, intravenous
Outline: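 Male and female monkeys received a single 1-hour treatment at 1 to 10 mg/kg. Serum levels of test compound were followed over 24 hours. Analysis was noncompartmental. Terminal half-life came from the terminal slope of a log-linear concentration–time plot.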

[10] = tested on: LNCaP human prostate cancer xenografts; test: LNCaP xenograft efficacy in intact mice; format: in vivo, mouse; settings: for treated-to-control tumor volume (T/C) ratio: maximally tolerated dose × 3
Outline: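 Six-week-old male nude mice were inoculated in the flank with 2 × 10^6 LNCaP cells in Matrigel. Test compound was given i.v. at 56 mg/kg on days 0, 1 and 2. The docetaxel comparator was dosed on days 0, 2 and 5. Tumour volume was followed for 30 days against untreated mice by Student's t test. T/C was the treated-to-control tumour volume ratio.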

[11] = Single-dose pharmacokinetics in BALB/c mice; format: in vivo, mouse; settings: single dose of 67 mg/kg
Outline: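 Wild-type BALB/c mice received a single i.v. dose of 67 mg/kg. Groups of three mice were sampled at time points over 24 hours. Plasma test compound and its 12ADTβAsp cleavage product were quantified by LC-MS/MS. Analysis was noncompartmental, with a semilog regression trend line.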

other purified proteases = test: Hydrolysis by other purified proteases; format: biochemical; settings: equimolar concentrations of other proteases
[12] = Dose-finding / maximum tolerated dose in mice; format: in vivo, mouse; settings: for maximally tolerated dose: × 3 doses
[13] = Stability to hydrolysis in human plasma; format: in vitro ADME
TSU cells = test: Intracellular free calcium in fura-2-loaded TSU cells; format: cell-based, human; settings: PSMA-nonproducing TSU cells
[14] = tested on: PC-3 human prostate cancer cells; test: Clonal survival of PC-3 cells after repeated exposure; format: cell-based; settings: 11 cycles of repeat exposure and clonal expansion, 500 nM
[15] = BALB/c mice; cited from earlier work
[16] = tested on: LNCaP human prostate cancer cells; test: Clonal survival assay, PSMA-positive LNCaP cells, 72-hour exposure; format: cell-based; settings: human cancer cell lines (Fig. 3A: LNCaP)
Outline: (§1)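 Clonal survival assays used PSMA-negative TSU bladder and PSMA-positive LNCaP prostate cancer cells exposed to test compounds for 72 hours. IC50 was the concentration inhibiting proliferation by 50%. Assays were run in triplicate and reported as mean ± SE.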

SERCA pump [17] = target: T1, SERCA pump (Oryctolagus cuniculus, UniProt P04191); test: SERCA pump assay with skeletal muscle microsomes; format: biochemical, rabbit; settings: broken cell microsomal studies
[18] = Biodistribution in MCF-7 tumor-bearing mice; format: in vivo, mouse
SERCA pump [19] = target: T1, SERCA pump; test: Intrinsic fluorescence binding competition on SERCA; settings: intrinsic fluorescent studies
[20] = tested on: TSU human bladder cancer cells; test: Clonal survival assay, PSMA-negative TSU cells, 72-hour exposure; format: cell-based; settings: human cancer cell lines (Fig. 3A: TSU)
Outline: as §1

[21] = MCF-7, 5 days after single dose of G202 56 mg/kg

T1 sequence (P04191 whole entry): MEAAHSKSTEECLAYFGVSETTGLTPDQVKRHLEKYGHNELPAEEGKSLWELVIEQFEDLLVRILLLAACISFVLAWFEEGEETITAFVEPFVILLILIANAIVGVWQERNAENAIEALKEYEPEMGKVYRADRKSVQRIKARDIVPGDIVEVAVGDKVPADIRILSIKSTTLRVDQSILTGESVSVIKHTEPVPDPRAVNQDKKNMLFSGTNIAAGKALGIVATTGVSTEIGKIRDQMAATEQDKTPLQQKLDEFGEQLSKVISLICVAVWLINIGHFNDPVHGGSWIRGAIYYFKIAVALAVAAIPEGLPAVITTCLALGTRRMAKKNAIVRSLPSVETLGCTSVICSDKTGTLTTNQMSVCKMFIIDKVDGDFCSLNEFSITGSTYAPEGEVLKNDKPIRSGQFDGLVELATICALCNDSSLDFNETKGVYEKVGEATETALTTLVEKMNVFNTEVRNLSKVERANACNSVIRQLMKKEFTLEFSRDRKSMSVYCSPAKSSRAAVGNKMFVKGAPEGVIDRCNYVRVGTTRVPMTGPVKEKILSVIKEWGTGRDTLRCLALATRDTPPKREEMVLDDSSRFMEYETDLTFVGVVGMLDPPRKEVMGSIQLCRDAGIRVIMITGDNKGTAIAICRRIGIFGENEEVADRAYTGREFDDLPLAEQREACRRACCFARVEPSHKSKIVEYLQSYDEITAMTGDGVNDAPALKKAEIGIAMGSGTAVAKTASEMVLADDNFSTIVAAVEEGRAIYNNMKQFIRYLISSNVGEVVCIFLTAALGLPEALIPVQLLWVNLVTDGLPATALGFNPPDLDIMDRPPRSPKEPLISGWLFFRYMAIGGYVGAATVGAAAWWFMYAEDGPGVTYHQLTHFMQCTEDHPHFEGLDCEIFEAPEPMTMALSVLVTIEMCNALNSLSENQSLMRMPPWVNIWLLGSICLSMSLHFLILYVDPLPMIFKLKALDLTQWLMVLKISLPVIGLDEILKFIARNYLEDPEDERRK
Fc-PSMA, sequence (Q04609 44-750 limits assumed): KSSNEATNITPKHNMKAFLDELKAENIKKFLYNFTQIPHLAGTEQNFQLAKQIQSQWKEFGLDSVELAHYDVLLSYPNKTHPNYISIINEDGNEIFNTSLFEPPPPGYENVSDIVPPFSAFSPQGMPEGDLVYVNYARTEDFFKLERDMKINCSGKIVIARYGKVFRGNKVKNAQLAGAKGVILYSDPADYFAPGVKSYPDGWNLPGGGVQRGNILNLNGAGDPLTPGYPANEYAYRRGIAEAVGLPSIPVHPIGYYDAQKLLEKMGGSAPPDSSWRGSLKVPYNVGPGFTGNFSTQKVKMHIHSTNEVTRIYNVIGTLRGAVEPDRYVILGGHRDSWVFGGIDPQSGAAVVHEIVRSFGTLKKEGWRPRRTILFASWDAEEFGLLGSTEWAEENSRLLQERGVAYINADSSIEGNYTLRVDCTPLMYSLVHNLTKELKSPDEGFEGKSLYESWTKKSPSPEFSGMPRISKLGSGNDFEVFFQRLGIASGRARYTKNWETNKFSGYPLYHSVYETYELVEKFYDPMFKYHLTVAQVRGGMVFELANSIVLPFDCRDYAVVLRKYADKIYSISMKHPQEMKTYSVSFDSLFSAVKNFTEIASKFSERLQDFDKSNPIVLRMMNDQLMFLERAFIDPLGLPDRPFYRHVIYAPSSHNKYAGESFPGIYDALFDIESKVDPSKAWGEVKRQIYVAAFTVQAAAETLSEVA

For `C/C=C(/C)C(=O)O[C@H]1C(C)=C2[C@H]([C@@H]1OC(=O)CCCCCCC)[C@@](C)(OC(C)=O)C[C@H](OC(=O)CCCCCCCCCCCNC(=O)C[C@H](N)C(=O)N[C@@H](CCC(=O)N[C@@H](CCC(=O)N[C@@H](CCC(=O)N[C@@H](CCC(=O)O)C(=O)O)C(=O)O)C(=O)O)C(=O)O)[C@@]1(O)[C@H]2OC(=O)[C@@]1(C)O` [G202, 12ADTβAsp-GluγGluγGluγGlu], the “amount detected in the brain” value ([1]; mouse biodistribution studies) was “low amounts”, the “hydrolysis by PSMA” value (Fc-PSMA) was “efficiently hydrolyzed by PSMA” and the antitumor effect [2] was “Significant antitumor effects”. For the same molecule, the “androgen receptor (AR) expression in tumors” value ([3]; 4 days after 56 mg/kg × 3) was “marked down-regulation of AR expression”, the antitumor effect ([3]; single 3-day course, 56 mg/kg × 3, out to ≥30 days) was “Significant antitumor effects” and the “predicted increase of AUC for a doubling in dose” value ([4]; first six dose cohorts, 1.2 to 40 mg/m^2) was 2.23 fold. The “terminal half-life in patients relative to monkey” value ([4]; human versus monkey) was roughly 1.5 fold, the half-life ([4]; human, serum, intravenous) was 15.1 h and the “maximum body weight loss” value [5] was “about 15%”. The “T/C ratio at 3 weeks after treatment” value ([6]; MCF-7) was 0.05, the “effect on tumor growth” value ([6]; single dose 56 mg/kg on 1 day) was “tumor growth delay” and the T/C ratio ([6]; three consecutive doses of 56 mg/kg) was 0.06 ± 0.005. For the same molecule, the T/C ratio ([6]; two consecutive doses of 56 mg/kg) was 0.05 ± 0.006, the “effect on tumor growth” value ([6]; two daily doses of 56 mg/kg, out to 30 days, all treated animals) was “sustained tumor regression” and the “estrogen receptor (ER) expression in tumors” value ([6]; two doses of 56 mg/kg, nadir 3 days after the last dose) was “down-regulation of the estrogen receptor”. For the same molecule, the “T/C ratio at 3 weeks after treatment” value [7] was 0.32, the “animals with lymphoid depletion of lymph nodes” value ([8]; 10 mg/kg) was “five of six” and the “animals with lymphoid depletion of spleen” value ([8]; 10 mg/kg) was “five of six”. The “increase of splenic ratio” value ([8]; female monkeys, 10 mg/kg) was 25%, the “decrease of splenic/body weight ratio versus vehicle” value ([8]; male monkeys, 10 mg/kg) was 44% and the “decrease of thymus/body weight ratio versus vehicle” value ([8]; male monkeys, 10 mg/kg) was 67%. For the same molecule, the bone marrow toxicity ([8]; monkey toxicology studies) was “no bone marrow toxicity”, the brain pathology ([8]; six monkeys, three consecutive doses of 10 mg/kg) was “within normal limits” and the brain pathology (GLP toxicology in rat; rat pathological studies) was “lack of toxicity to the brain”. For the same molecule, the renal toxicity (GLP toxicology in rat; rat toxicological studies) was “transient reversible renal toxicity”, the bone marrow toxicity (GLP toxicology in rat; rat toxicology studies) was “no bone marrow toxicity” and the “growth inhibition of LNCaP cells on addition of PMPA” value (LNCaP cells) was “could be blocked”. The half-life [9] was 9.7 h, the “treated-to-control tumor volume (T/C) ratio” value [10] was 0.15 and the “average regression of xenografts” value ([10]; single 3-day course, 56 mg/kg × 3, over a 30-day period) was roughly 50%. For the same molecule, the “fraction of dose converted in the circulation to 12ADTβAsp” value [11] was “Less than 1%”, the “hydrolysis by other purified proteases” value (other purified proteases) was “not appreciably hydrolyzed” and the bone marrow toxicity ([12]; mouse toxicology studies) was “no bone marrow toxicity”. The MTD ([12]; mouse, in vivo, iv) was 112 mg/kg, the “mortality of treated animals” value ([12]; up to three consecutive daily doses of 56 mg/kg (1 μmol/dose)) was less than 10% and the “maximally tolerated single intravenous dose” value ([12]; wild-type mice) was 2 μmol/dose. The “TG molar equivalents deliverable systemically compared to TG alone” value ([12]; without significant host toxicity) was greater than 150 fold, the maximally tolerated dose [12] was 1.0 µmol and the “stability to hydrolysis in human plasma” value [13] was “completely stable to hydrolysis in human plasma”. The “increase in intracellular calcium” value (TSU cells; 5 mM (25-fold higher concentration)) was “no appreciable increase in intracellular calcium”.

With `CC(=O)O[C@@]12CO[C@@H]1C[C@H](O)[C@@]1(C)C(=O)[C@H](O)C3=C(C)[C@@H](OC(=O)[C@H](O)[C@@H](NC(=O)OC(C)(C)C)c4ccccc4)C[C@@](O)([C@@H](OC(=O)c4ccccc4)[C@H]21)C3(C)C` [docetaxel, reference compound] the “treated-to-control tumor volume (T/C) ratio” value [10] was 0.63 and the maximally tolerated dose [12] was 0.39 µmol.

For `C/C=C(/C)C(=O)O[C@H]1C(C)=C2[C@H]([C@@H]1OC(=O)CCCCCCC)[C@@](C)(OC(C)=O)C[C@H](OC(=O)CCC)[C@@]1(O)[C@H]2OC(=O)[C@@]1(C)O` [TG, thapsigargin], the “clonal survival after repeated exposure” value [14] is given as “no change in clonal survival” and the “lethal dose for 100% of the test population (LD100)” value [15] is given as 0.2 mg/kg.

In the case of `C/C=C(/C)C(=O)O[C@H]1C(C)=C2[C@H]([C@@H]1OC(=O)CCCCCCC)[C@@](C)(OC(C)=O)C[C@H](OC(=O)CCCCCCCCCCCNC(=O)C[C@H](N)C(=O)O)[C@@]1(O)[C@H]2OC(=O)[C@@]1(C)O` [12ADTβAsp], the “accumulation in tumor tissue” value ([1]; 5 days after single dose of G202 56 mg/kg, CWR22R-H tumor) is reported as “micromolar levels”, the “fold higher amount in tumor tissue compared to normal brain” value ([1]; CWR22R-H, after G202 56 mg/kg) is reported as 354 fold and the “fold higher amount in tumor tissue compared to normal kidney” value ([1]; CWR22R-H, after G202 56 mg/kg) is reported as 15 fold. The “cytotoxic potency compared with TG” value [16] was “comparable to those of TG”, the “potency at inhibiting the SERCA pump compared with TG” value (SERCA pump [17]) was “as potent at inhibiting the SERCA pump in broken cell microsomal studies as was TG” and the “fold higher amount in tumors than in kidney” value [18, 21] was 3.5 fold. The “fold higher amount in tumors than in skeletal muscle” value [18, 21] was 1.6 fold, the “tumor concentration relative to that in CWR22R-H xenografts” value ([18]; MCF-7 versus CWR22R-H) was 1/10 and the “binding competition with cyclopiazonic acid (CPA)” value (SERCA pump [19]) was “competitively affect the binding of each other”. For the same molecule, the “cytotoxic potency compared with TG” value [20] was “comparable to those of TG” and the “maximal elevation in intracellular Ca2+” value (TSU cells; 200 nM) was “up to 400 nM”.
